The text below walks through data of ChEMBL document CHEMBL1123632, “Cardiotonic agents. 7. Inhibition of separated forms of cyclic nucleotide phosphodiesterase from guinea pig cardiac muscle by 4,5-dihydro-6-[4-(1H-imidazol-1-yl)phenyl]-3(2H)-pyridazinones and related compounds. Structure-activity relationships and correlation with in vivo positive inotropic …” (J Med Chem, 1987).

The species entered for one experiment is Canis familiaris. Put plainly: Effective dose required to increase myocardial contractility in dog. It counts as functional. The following applies: Canis lupus familiaris, Myocardium. An outline of the steps:
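Anesthetized mongrel dogs (either sex): pentobarbital 35 mg/kg iv, then 5 mg kg⁻¹ h⁻¹ infusion. After 30-min control, compound in saline or dilute HCl/NaOH diluted with saline given iv over 1 min, cumulative half-log doses (typically four to six), 10–30 min apart.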

Experiment [1] has as its target T1, cGMP-dependent 3',5'-cyclic phosphodiesterase (Homo sapiens, UniProt O00408). Briefly: Inhibition of cGMP PDE II enzyme in guinea pig at 1E-4M concentration. The following applies: Cavia porcellus; target entry is the homologue from another species.
Experiment [2] deals with T1, cGMP-dependent 3',5'-cyclic phosphodiesterase. Briefly: Inhibition of cGMP PDE II enzyme in guinea pig at 1E-5M concentration. Conditions: Cavia porcellus; target entry is the homologue from another species.
The target is the same in experiment [3]. Briefly: Inhibition of PDE II enzyme in guinea pig. The following applies: target entry is the homologue from another species. Details: species or system Cavia porcellus.
For experiment [4] the target is unchanged. Put plainly: Inhibitory concentration against cGMP PDE II enzyme in guinea pig. Details: species or system Cavia porcellus. Conditions: target entry is the homologue from another species.
Experiment [5] has as its target T2, Phosphodiesterase 3 (Homo sapiens, UniProt Q14432+Q13370). Put plainly: Inhibitory concentration against cAMP PDE III enzyme in guinea pig. It counts as protein assay, Cavia porcellus. Conditions: target entry is the homologue from another species.
For experiment [6], the target named is T2, Phosphodiesterase 3. Briefly: Inhibition of cAMP PDE III enzyme in guinea pig at 1E-4M concentration. The class given is protein assay. Conditions: Cavia porcellus; target entry is the homologue from another species.
Experiment [7] has as its target T2, Phosphodiesterase 3. Briefly: Inhibition of cAMP PDE III enzyme in guinea pig at 1E-5M concentration. It counts as protein assay. Conditions: Cavia porcellus; target entry is the homologue from another species.
In experiment [8] the target is T3, Phosphodiesterase 1 (Homo sapiens, UniProt P54750+Q01064+Q14123). Briefly: Inhibition of cAMP PDE I enzyme in guinea pig at 1E-4M concentration. The following applies: Cavia porcellus; target entry is the homologue from another species. It counts as protein assay.
The target of experiment [9] is T3, Phosphodiesterase 1. Briefly: Inhibition of cAMP PDE I enzyme in guinea pig at 1E-5M concentration. The class given is protein assay. Conditions: Cavia porcellus; target entry is the homologue from another species.
For experiment [10], the target named is T3, Phosphodiesterase 1. Briefly: Inhibition of cGMP PDE I enzyme in guinea pig at 1E-4M concentration. It counts as protein assay. The following applies: Cavia porcellus; target entry is the homologue from another species.
Experiment [11] deals with T3, Phosphodiesterase 1. Put plainly: Inhibition of cGMP PDE I enzyme in guinea pig at 1E-5M concentration. The following applies: Cavia porcellus; target entry is the homologue from another species. It counts as protein assay.
Experiment [12] concerns the target T1, cGMP-dependent 3',5'-cyclic phosphodiesterase. Briefly: Inhibition of cAMP PDE II enzyme in guinea pig at 1E-5M concentration. The following applies: Cavia porcellus; target entry is the homologue from another species.
A short description of experiment [13]: Ratio of IC50 values for PDE III and PDE I.
Experiment [14] is described as follows: Ratio of IC50 values for PDE III and PDE II.
For experiment [15], the target named is PDE I (Cavia porcellus). Put plainly: Inhibitory concentration against cAMP PDE I enzyme in guinea pig.
Experiment [16] deals with PDE I (Cavia porcellus). Put plainly: Inhibitory concentration against cGMP PDE I enzyme in guinea pig.
For a further experiment, the system named is PDE II (Cavia porcellus). Put plainly: Inhibition of cAMP PDE II enzyme in guinea pig at 1E-4M concentration.

SMILES strings stand for the structures. Bounds are passed on as bounds.

T1 sequence (O00408 whole entry): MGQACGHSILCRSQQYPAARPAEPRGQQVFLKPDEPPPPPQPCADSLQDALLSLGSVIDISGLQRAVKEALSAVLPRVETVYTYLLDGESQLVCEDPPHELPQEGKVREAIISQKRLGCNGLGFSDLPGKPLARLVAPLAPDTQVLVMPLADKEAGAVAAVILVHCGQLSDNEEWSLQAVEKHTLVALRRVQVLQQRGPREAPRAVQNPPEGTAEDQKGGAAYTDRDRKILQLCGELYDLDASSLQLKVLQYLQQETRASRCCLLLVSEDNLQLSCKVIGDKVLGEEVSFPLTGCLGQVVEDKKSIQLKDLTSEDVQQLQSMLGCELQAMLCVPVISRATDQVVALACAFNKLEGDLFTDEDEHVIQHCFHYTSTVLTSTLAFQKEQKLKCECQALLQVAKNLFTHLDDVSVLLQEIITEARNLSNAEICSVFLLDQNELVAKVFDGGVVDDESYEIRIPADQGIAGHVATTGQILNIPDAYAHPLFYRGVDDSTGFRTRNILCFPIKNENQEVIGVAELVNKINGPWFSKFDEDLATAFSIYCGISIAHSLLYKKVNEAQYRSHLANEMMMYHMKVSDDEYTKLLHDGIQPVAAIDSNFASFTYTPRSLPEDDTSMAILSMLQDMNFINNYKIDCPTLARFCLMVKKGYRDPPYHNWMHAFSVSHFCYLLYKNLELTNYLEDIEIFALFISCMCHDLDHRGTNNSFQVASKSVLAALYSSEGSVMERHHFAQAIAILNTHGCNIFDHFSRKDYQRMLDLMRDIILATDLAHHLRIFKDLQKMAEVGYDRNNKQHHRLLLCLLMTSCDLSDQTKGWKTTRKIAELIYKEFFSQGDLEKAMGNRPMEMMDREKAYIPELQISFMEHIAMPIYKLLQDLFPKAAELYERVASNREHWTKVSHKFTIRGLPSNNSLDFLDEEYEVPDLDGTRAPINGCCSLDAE

The ED50 is the midpoint of the dose-response relation. A higher ED50 goes with a need for a large dose. The inhibition is the change of the read-out against control, counted positive when it falls. One may read the IC50 as the concentration at which inhibition is half-maximal. Read a high IC50 as weaker potency. Molecule `Nc1cc(-c2ccc(-n3ccnc3)cc2)nnc1O` yielded a 50% effective dose (ED50) in the experiment listed under Canis familiaris of 0.3 mg/kg. Moreover, the inhibition in [1] amounted to 51%; in experiment [2] it was 10%; at Phosphodiesterase 3 [6], 64%; on Phosphodiesterase 3 [7], 41%; against Phosphodiesterase 1 [8] it was 20%; on Phosphodiesterase 1 [9] it was 6%. Also, the inhibition against Phosphodiesterase 1 [10] was 28%; against Phosphodiesterase 1 [11] it was 7%; in experiment [12] it was 13%; in the experiment on PDE II (Cavia porcellus) it was 44%. Moreover, the half-inhibitory concentration (IC50) in [3] was 110 µM; in experiment [4] it was 88 µM; against Phosphodiesterase 3 [5] it was 22 µM; against PDE I (Cavia porcellus) [15], more than 500 µM; against PDE I (Cavia porcellus) [16] it was more than 500 µM. Besides, the Ratio in [13] was less than 44; in [14], 200.
